According to ChEMBL document CHEMBL4270612, “Discovery of dual GyrB/ParE inhibitors active against Gram-negative bacteria” (Eur J Med Chem, 2018):
In brackets after ≈: the same amount, converted by molar mass.

Experiments:
Pseudomonas aeruginosa [1] = assay: Antibacterial activity against Pseudomonas aeruginosa ARC3509 after 24 hrs by broth microdilution method; type: functional; details: ARC3509, 24 h
Summary of the method: (§1)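 Broth microdilution per CLSI. Bacterial suspension adjusted to 1×10^6 CFU/mL in cation-adjusted Mueller–Hinton broth and mixed 1:1 with 2-fold serial compound dilutions. Final DMSO 2.5% v/v. Plates incubated at 35 °C with shaking at 140 rpm for 24 h.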

Acinetobacter baumannii [2] = assay: Antibacterial activity against Acinetobacter baumannii ARC3484 after 24 hrs by broth microdilution method; type: functional; details: ARC3484, 24 h
Summary of the method: (§2)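 Broth microdilution per CLSI. Bacterial suspension adjusted to 1×10^6 CFU/mL in cation-adjusted Mueller–Hinton broth and mixed 1:1 with 2-fold serial compound dilutions. Plates incubated at 35 °C with shaking at 140 rpm for 24 h.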

Acinetobacter baumannii [3] = assay: Antibacterial activity against Acinetobacter baumannii ARC3882 after 24 hrs by broth microdilution method; type: functional; details: ARC3882, 24 h; summary of the method: as §1
Haemophilus influenzae = assay: Antibacterial activity against Haemophilus influenzae ATCC 49247 after 24 hrs by broth microdilution method; type: functional; details: ATCC 49247, 24 h; summary of the method: as §1
Acinetobacter baumannii [4] = assay: Antibacterial activity against Acinetobacter baumannii ARC3486 after 24 hrs by broth microdilution method; type: functional; details: ARC3486, 24 h; summary of the method: as §1
Pseudomonas aeruginosa [5] = assay: Antibacterial activity against Pseudomonas aeruginosa ARC4060 after 24 hrs by broth microdilution method; type: functional; details: ARC4060, 24 h; summary of the method: as §1
Pseudomonas aeruginosa [6] = assay: Antibacterial activity against Pseudomonas aeruginosa ARC3505 after 24 hrs by broth microdilution method; type: functional; details: ARC3505, 24 h; summary of the method: as §1
Pseudomonas aeruginosa [7] = assay: Antibacterial activity against Pseudomonas aeruginosa ARC003 after 24 hrs by broth microdilution method; type: functional; details: ARC003, 24 h; summary of the method: as §1
Acinetobacter baumannii [8] = assay: Antibacterial activity against Acinetobacter baumannii ARC3489 after 24 hrs by broth microdilution method; type: functional; details: ARC3489, 24 h; summary of the method: as §1
Acinetobacter baumannii [9] = assay: Antibacterial activity against Acinetobacter baumannii ARC2675 after 24 hrs by broth microdilution method; type: functional; details: ARC2675, 24 h; summary of the method: as §2
Pseudomonas aeruginosa [10] = assay: Antibacterial activity against Pseudomonas aeruginosa PAO1 after 24 hrs by broth microdilution method; type: functional; details: PAO1, 24 h; summary of the method: as §1
Acinetobacter baumannii [11] = assay: Antibacterial activity against Acinetobacter baumannii ARC3658 after 24 hrs by broth microdilution method; type: functional; details: ARC3658, 24 h; summary of the method: as §1
Acinetobacter baumannii [12] = assay: Antibacterial activity against Acinetobacter baumannii ARC3515 after 24 hrs by broth microdilution method; type: functional; details: ARC3515, 24 h; summary of the method: as §1
[13] = Growth inhibition of human A549 cells; type: cell-based
Acinetobacter baumannii [14] = assay: Antibacterial activity against Acinetobacter baumannii ARC3493 after 24 hrs by broth microdilution method; type: functional; details: ARC3493, 24 h; summary of the method: as §1
Streptococcus pyogenes = assay: Antibacterial activity against Streptococcus pyogenes ARC838 after 24 hrs by broth microdilution method; type: functional; details: ARC838, 24 h; summary of the method: as §2
Escherichia coli [15] = assay: Antibacterial activity against tolC deficient Escherichia coli after 24 hrs by broth microdilution method; type: functional
Summary of the method: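 Broth microdilution per CLSI guidelines. Inoculum adjusted to 1×10^6 CFU/mL in cation-adjusted Mueller–Hinton broth, added 1:1 to 2-fold serial compound dilutions; final DMSO 2.5% v/v. Plates incubated 35 °C, 140 rpm, 24 h.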

Acinetobacter baumannii [16] = assay: Antibacterial activity against Acinetobacter baumannii ARC3492 after 24 hrs by broth microdilution method; type: functional; details: ARC3492, 24 h; summary of the method: as §2
Acinetobacter baumannii [17] = assay: Antibacterial activity against Acinetobacter baumannii ARC3495 after 24 hrs by broth microdilution method; type: functional; details: ARC3495, 24 h; summary of the method: as §1
Pseudomonas aeruginosa [18] = assay: Antibacterial activity against Pseudomonas aeruginosa ARC3729 after 24 hrs by broth microdilution method; type: functional; details: ARC3729, 24 h; summary of the method: as §1
Staphylococcus aureus [19] = assay: Antibacterial activity against Staphylococcus aureus ATCC 29213 after 24 hrs in presence of 2% human albumin by broth microdilution method; type: functional; details: ATCC 29213, 24 h
Pseudomonas aeruginosa [20] = assay: Antibacterial activity against Pseudomonas aeruginosa ARC4068 after 24 hrs by broth microdilution method; type: functional; details: ARC4068, 24 h; summary of the method: as §2
Staphylococcus aureus [21] = assay: Antibacterial activity against Staphylococcus aureus ATCC 29213 after 24 hrs by broth microdilution method; type: functional; details: ATCC 29213, 24 h; summary of the method: as §1
Pseudomonas aeruginosa [22] = assay: Antibacterial activity against Pseudomonas aeruginosa ARC3506 after 24 hrs by broth microdilution method; type: functional; details: ARC3506, 24 h; summary of the method: as §1
Candida albicans = assay: Antifungal activity against Candida albicans ATCC 90028 after 24 hrs by broth microdilution method; type: functional; details: ATCC 90028, 24 h
Staphylococcus aureus [23] = assay: Antibacterial activity against methicillin-resistant Staphylococcus aureus FQ-R after 24 hrs by broth microdilution method; type: functional
Summary of the method: (§3)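 Broth microdilution per CLSI. Bacterial suspensions adjusted to 1×10^6 CFU/mL in cation-adjusted Mueller–Hinton broth, mixed 1:1 with 2-fold serial compound dilutions (final DMSO 2.5% v/v). Incubation 35 °C, 140 rpm, 24 h.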

Pseudomonas aeruginosa [24] = assay: Antibacterial activity against Pseudomonas aeruginosa ARC3502 after 24 hrs by broth microdilution method; type: functional; details: ARC3502, 24 h; summary of the method: as §2
Acinetobacter baumannii [25] = assay: Antibacterial activity against Acinetobacter baumannii ARC2728 after 24 hrs by broth microdilution method; type: functional; details: ARC2728, 24 h; summary of the method: as §1
Acinetobacter baumannii [26] = assay: Antibacterial activity against Acinetobacter baumannii ARC3659 after 24 hrs by broth microdilution method; type: functional; details: ARC3659, 24 h; summary of the method: as §1
Pseudomonas aeruginosa [27] = assay: Antibacterial activity against Pseudomonas aeruginosa ARC3612 after 24 hrs by broth microdilution method; type: functional; details: ARC3612, 24 h; summary of the method: as §1
Acinetobacter baumannii [28] = assay: Antibacterial activity against Acinetobacter baumannii ARC3513 after 24 hrs by broth microdilution method; type: functional; details: ARC3513, 24 h; summary of the method: as §1
Acinetobacter baumannii [29] = assay: Antibacterial activity against Acinetobacter baumannii ARC2674 after 24 hrs by broth microdilution method; type: functional; details: ARC2674, 24 h; summary of the method: as §1
Enterobacter cloacae = assay: Antibacterial activity against Enterobacter cloacae ARC3528 after 24 hrs by broth microdilution method; type: functional; details: ARC3528, 24 h; summary of the method: as §1
Acinetobacter baumannii [30] = assay: Antibacterial activity against Acinetobacter baumannii ARC2779 after 24 hrs by broth microdilution method; type: functional; details: ARC2779, 24 h; summary of the method: as §1
Acinetobacter baumannii [31] = assay: Antibacterial activity against Acinetobacter baumannii ARC2782 after 24 hrs by broth microdilution method; type: functional; details: ARC2782, 24 h; summary of the method: as §1
Pseudomonas aeruginosa [32] = assay: Antibacterial activity against Pseudomonas aeruginosa harboring MexABCDXY deletion mutant after 24 hrs by broth microdilution method; type: functional; summary of the method: as §3
Staphylococcus aureus [33] = assay: Antibacterial activity against methicillin-resistant Staphylococcus aureus USA100 after 24 hrs by broth microdilution method; type: functional; details: USA100, 24 h; summary of the method: as §3
[34] = Thermodynamic solubility of the compound at pH 7.4; type: physicochemical; details: buffer, read-out: Therm_solubility
Pseudomonas aeruginosa [35] = assay: Antibacterial activity against Pseudomonas aeruginosa ARC3756 after 24 hrs by broth microdilution method; type: functional; details: ARC3756, 24 h; summary of the method: as §2
Escherichia coli [36] = assay: Antibacterial activity against Escherichia coli after 24 hrs by broth microdilution method; type: functional; summary of the method: as §1
Pseudomonas aeruginosa [37] = assay: Antibacterial activity against Pseudomonas aeruginosa ARC3607 after 24 hrs by broth microdilution method; type: functional; details: ARC3607, 24 h; summary of the method: as §1
Acinetobacter baumannii [38] = assay: Antibacterial activity against Acinetobacter baumannii ARC2780 after 24 hrs by broth microdilution method; type: functional; details: ARC2780, 24 h; summary of the method: as §2
Enterococcus faecalis = assay: Antibacterial activity against Enterococcus faecalis ATCC 29212 after 24 hrs by broth microdilution method; type: functional; details: ATCC 29212, 24 h; summary of the method: as §1

CCNC(=O)Nc1cc(-c2nc(C(F)(F)F)cs2)c(-c2cc(-c3n[nH]c(=O)o3)cnc2N2C3CCC2CN(C)C3)cn1
MIC (Pseudomonas aeruginosa [1]): 8 µg/mL (≈ 13.3 µM) | MIC (Acinetobacter baumannii [2]): 2 µg/mL (≈ 3.32 µM) | MIC (Acinetobacter baumannii [3]): 1 µg/mL (≈ 1.66 µM) | MIC (Haemophilus influenzae): < 0.06 µg/mL | MIC (Acinetobacter baumannii [4]): 2 µg/mL (≈ 3.32 µM) | MIC (Pseudomonas aeruginosa [5]): 8 µg/mL (≈ 13.3 µM) | MIC (Pseudomonas aeruginosa [6]): 8 µg/mL (≈ 13.3 µM) | MIC (Pseudomonas aeruginosa [7]): 2 µg/mL (≈ 3.32 µM) | MIC (Acinetobacter baumannii [8]): 1 µg/mL (≈ 1.66 µM) | MIC (Acinetobacter baumannii [9]): 4 µg/mL (≈ 6.65 µM) | MIC (Pseudomonas aeruginosa [10]): 2.4 µg/mL (≈ 3.99 µM) | MIC (Acinetobacter baumannii [11]): 1 µg/mL (≈ 1.66 µM) | MIC (Acinetobacter baumannii [12]): 1 µg/mL (≈ 1.66 µM) | GI50 [13]: > 40 µM | MIC (Acinetobacter baumannii [14]): 1 µg/mL (≈ 1.66 µM) | MIC (Streptococcus pyogenes): < 0.06 µg/mL | MIC (Escherichia coli [15]): 0.12 µg/mL (≈ 0.199 µM) | MIC (Acinetobacter baumannii [16]): 1 µg/mL (≈ 1.66 µM) | MIC (Acinetobacter baumannii [17]): 0.5 µg/mL (≈ 0.831 µM) | MIC (Pseudomonas aeruginosa [18]): 4 µg/mL (≈ 6.65 µM) | MIC (Staphylococcus aureus [19]): < 0.06 µg/mL | MIC (Pseudomonas aeruginosa [20]): 8 µg/mL (≈ 13.3 µM) | MIC (Staphylococcus aureus [21]): < 0.06 µg/mL | MIC (Pseudomonas aeruginosa [22]): 4 µg/mL (≈ 6.65 µM) | MIC (Candida albicans): > 64 µg/mL | MIC (Staphylococcus aureus [23]): < 0.06 µg/mL | MIC (Pseudomonas aeruginosa [24]): 8 µg/mL (≈ 13.3 µM) | MIC (Acinetobacter baumannii [25]): 1 µg/mL (≈ 1.66 µM) | MIC (Acinetobacter baumannii [26]): 1 µg/mL (≈ 1.66 µM) | MIC (Pseudomonas aeruginosa [27]): 8 µg/mL (≈ 13.3 µM) | MIC (Acinetobacter baumannii [28]): 4 µg/mL (≈ 6.65 µM) | MIC (Acinetobacter baumannii [29]): 4 µg/mL (≈ 6.65 µM) | MIC (Enterobacter cloacae): 32 µg/mL (≈ 53.2 µM) | MIC (Acinetobacter baumannii [30]): 1 µg/mL (≈ 1.66 µM) | MIC (Acinetobacter baumannii [31]): 1 µg/mL (≈ 1.66 µM) | MIC (Pseudomonas aeruginosa [32]): 0.3 µg/mL (≈ 0.499 µM) | MIC (Staphylococcus aureus [33]): < 0.06 µg/mL | solubility thermodynamic [34]: 1490 µM (≈ 896 µg/mL) | MIC (Pseudomonas aeruginosa [35]): 8 µg/mL (≈ 13.3 µM) | MIC (Escherichia coli [36]): 1.2 µg/mL (≈ 1.99 µM) | MIC (Pseudomonas aeruginosa [37]): 16 µg/mL (≈ 26.6 µM) | MIC (Acinetobacter baumannii [38]): 0.5 µg/mL (≈ 0.831 µM) | MIC (Enterococcus faecalis): < 0.06 µg/mL
